Measured values: ChEMBL document CHEMBL1287718, “1-Benzyl derivatives of 5-(arylamino)uracils as anti-HIV-1 and anti-EBV agents” (Bioorg Med Chem, 2010)
pEC50: −log10 of the molar value.

Experiments:
[1] = Selectivity index, ratio of CC50 for human CEM-SS cells to EC50 for Human immunodeficiency virus 1 infected in human CEM-SS cells; type: toxicity, cell-based; conditions: read-out: Ratio CC50/EC50
In short: (§1)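 EC50 is the concentration that reduces virus replication by 50%. CC50 is the concentration giving 50% loss of viability in uninfected cells. Both are calculated by linear regression analysis. The selectivity index is CC50 divided by EC50.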

[2] = Cytotoxicity against human CEM-SS cells assessed as cell viability by XTT assay; type: cell-based; in short: as §1
[3] = Cytotoxicity against human Akata cells assessed as cell viability by XTT assay; type: cell-based; in short: as §1
Human gammaherpesvirus 4 = experiment: Antiviral activity against Epstein-Barr virus infected in human Akata cells assessed as virus induced cytopathic effects by XTT assay; type: functional, organism-based; conditions: human gammaherpesvirus 4, Akata; in short: as §1
[4] = system: Human immunodeficiency virus 1; experiment: Antiviral activity against Human immunodeficiency virus 1 infected in human CEM-SS cells assessed as virus induced cytopathic effects; type: functional, organism-based; conditions: Human immunodeficiency virus 1, CEM-SS; in short: as §1
[5] = Selectivity index, ratio of CC50 for human Akata cells to EC50 for Epstein-Barr virus infected in human Akata cells; type: toxicity, cell-based; conditions: read-out: Ratio CC50/EC50; in short: as §1

Compound	selectivity ratio [1]	CC50 [2] [µM]	CC50 [3] [µM]	pEC50 (Human gammaherpesvirus 4)	pEC50 [4]	selectivity ratio [5]
O=c1[nH]c(=O)n(Cc2ccc(Cl)cc2Cl)cc1NCCc1ccccc1	> 2.34	> 100	> 100	4.17	4.37	> 1.5
O=c1[nH]c(=O)n(Cc2ccc(Cl)cc2Cl)cc1NCc1ccccc1	> 1.8	> 100	96.3	4.40	4.26	2.4
Cc1cc(C)cc(Cn2cc(NCc3ccccc3)c(=O)[nH]c2=O)c1	17.8	168	–	–	5.02	–
O=c1[nH]c(=O)n(Cc2cccc(Oc3ccccc3)c2)cc1Nc1ccccc1	–	> 100	> 100	5.64	< 4.00	> 43
Cc1ccc(Nc2cn(Cc3ccc(Cl)cc3Cl)c(=O)[nH]c2=O)cc1	–	–	92.3	4.36	–	2.1
O=c1[nH]c(=O)n(Cc2cccc(Cl)c2)cc1Nc1ccccc1	–	–	> 100	4.70	–	> 5
Cc1cc(C)cc(Cn2cc(Nc3ccccc3)c(=O)[nH]c2=O)c1	> 16.8	> 200	96.2	< 4.70	4.92	< 4.8
Cc1cccc(Cn2cc(Nc3ccccc3)c(=O)[nH]c2=O)c1	> 4.5	> 200	> 100	4.00	4.35	> 1
Cc1ccccc1Cn1cc(Nc2ccccc2)c(=O)[nH]c1=O	–	> 100	> 100	4.92	< 4.00	> 8.3
O=c1[nH]c(=O)n(Cc2ccccc2)cc1Nc1ccccc1	–	> 100	–	–	< 4.00	–
O=c1[nH]c(=O)n([C@H]2CO[C@@H](CO)O2)cc1I	–	–	> 100	7.48	–	> 3030
Cc1cn([C@H]2C[C@H](N=[N+]=[N-])[C@@H](CO)O2)c(=O)[nH]c1=O [ZIDOVUDINE]	> 125	> 1	–	–	8.10	–
